STAT3 act: IL-6 driven STAT3 reporter potentiators, primary screen, U3A cells, luciferase, luminescence, MLSCN library. IL-6 STAT3-luciferase reporter; 100% = signal with IL-6 EC80 alone. activation (% of control), % at 5.6 µM. 0.91% of 190,000 active;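 active means activation above the screen-wide mean of compound activation plus 3 SD, cut at about 130% in these data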;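 further: 0% = background luminescence of wells with medium and substrate only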
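Assay system – human STAT1-deficient U3A cells with stable STAT3-luciferase reporter · Also added – IL-6 (33 ng/mL) · Schedule – compound 1 h, then IL-6 6 h at 37 °C · Technique – reporter luminescence signal · Evaluation – % activation versus median of IL-6-stimulated wells · Benchmarks – IL-6-only wells as 100% reference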
STAT1 inh: STAT1 signaling inhibitors, primary screen, cell-based, HTS, luciferase reporter. 0.35% of 200,000 active. AID 920, 2007. NIH 3T3 STAT1-luciferase reporter, IFN-gamma, luminescence. inhibition, % at 5.5 µM;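 active means inhibition above a set limit, the mean inhibition across all tested compounds plus 3 SD, cut at about 34% in these data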;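 further: 0% = IFN-gamma with DMSO and 100% = IFN-gamma with 300 µM nifuroxazide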
L929 necroptosis: inhibitors of zVAD-triggered necroptosis, primary screen, L929 cells; viability rescue, % at 10 µM; AID 1377, 2008; L929 zVAD necroptosis rescue, ATP luminescence, 24 h; with zVAD 60 µM; 0.38% of 220,000 active;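 active means activation, scaled between plate controls, above about 75%, limit read from the data; inactive means activation under that limit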;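 further: 0% = zVAD with DMSO and 100% = DMSO alone without zVAD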
TNF necrop inh: inhibitors of TNF-alpha triggered necroptosis, primary screen, cell-based, Jurkat FADD-/-, single concentration; Jurkat FADD-/- TNF necroptosis rescue, ATP luminescence, 24 h; 0 = TNF only, 100 = no-TNF cells; activation (protection from cell death), % at 10 µM; 0.068% of 220,000 active;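 active means activation, meaning protection from cell death, of at least 50% relative to plate controls; inactive means activation below 50%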;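 further: necroptosis triggered by 40 ng/mL TNF-alpha added together with compound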
STAT3 inh-1: IL-6 driven STAT3 reporter inhibitors, primary screen, U3A cells, luciferase, luminescence, MLSCN library; IL-6 STAT3-luciferase reporter; host cell line lacks STAT1; inhibition, % at 5.5 µM; 0.89% of 190,000 active;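 active means inhibition above the mean inhibition across all screened compounds plus 3 SD, cut at about 44% in these data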;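 further: 0% = DMSO only wells and 100% = 100 µM nifuroxazide control wells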
STAT3 inh-2: STAT3 reporter inhibitors, retest of hits, confirmation, U3A cells, luciferase, luminescence; shares compounds with STAT3 inh-1; IL-6 STAT3 luciferase reporter; cell line lacks STAT1; inhibition, % at 5.7 µM; 45% of 1,200 active; AID 1265, 2008;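 active means inhibition above the hit cutoff computed for the primary STAT3 screen, cut at about 44% in these data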;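 further: 0% = IL-6 plus DMSO and 100% = IL-6 plus nifuroxazide control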
NFkB inh 2: NF-kB reporter inhibitors in human cells, confirmation, counter-screen for STAT3 inhibitor project, cell-based, HEK293T, luciferase, TNF-alpha stimulus; shares compounds with STAT3 inh-1; TNF-alpha induced; inhibition, % at 5.7 µM; 36% of 1,200 active;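 active means inhibition above the mean of solvent-only control wells plus 3 SD, cutoff set per campaign, cut at about 13% in these data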;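 further: 0% = TNF-alpha with DMSO and 100% = TNF-alpha with MG high control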
STAT1 inh 2: STAT1 reporter inhibitors, IFN-gamma induced, confirmation, counter-screen for STAT3 inhibitor project, cell-based, NIH 3T3, luciferase luminescence. shares compounds with STAT3 inh-1. NIH 3T3 STAT1-luciferase reporter. inhibition, % at 5.7 µM. 27% of 1,200 active. AID 1317, 2008;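 active means inhibition above the mean plus 3 SD of solvent-only control wells, limit set per screening run, cut at about 16% in these data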;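 further: 0% = DMSO with IFN-gamma and 100% = nifuroxazide control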
zVAD necrop conf: inhibitors of zVAD-triggered necroptosis in L929, confirmation, L929 cells, duplicate runs; 16% of 760 active; L929 zVAD-induced necroptosis rescue, ATP luminescence, 24 h; shares compounds with L929 necroptosis; activation (protection from necroptosis), % at 10 µM; AID 463117, 2010;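 active means mean protection from necroptosis of at least 50% over duplicate tests; inactive means mean protection below 50%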;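 further: 0% = cells with zVAD alone and 100% = vehicle cells without zVAD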
Starred values were filed as active, the others as inactive; . = not tested or not shown. A selection: hits, their analogues and other compounds. The true share with any hit is near 2.1%.

SMILES	STAT3 act	STAT1 inh	L929 necroptosis	TNF necrop inh	STAT3 inh-1	STAT3 inh-2	NFkB inh 2	STAT1 inh 2	others
COC(OC)c1ccnc(-c2ccc(OC(=O)c3ccccc3)cc2)n1	93	-18	2	0	15	.	.	.
COC(=O)Cc1[nH]n(-c2nc3ccccc3s2)c(=O)c1C(C)=Nc1ccc(C)cc1	16	21	0	-2	100*	68*	64*	-10
Clc1ccc(OCc2nc(-c3ccccn3)no2)c(Br)c1	56	-8	0	-1	57*	13	-16	-124
O=C(Nc1ccc(S(=O)(=O)N2CCCC2)cc1)c1cnccn1	99	10	3	0	4	.	.	.
CSc1cccc(NC(=O)c2cnn3ccccc23)c1	.	.	69	5	.	.	.	.
O=C(N/N=C/c1ccccc1)c1n[nH]c2c1CCCC2	58	-5	83*	0	56*	15	-7	-86	zVAD necrop conf=10
COc1ccc(/C=C/C(=O)NC(=S)Nc2ccccc2C(=O)NC2CCCCC2)cc1	101	3	0	-1	8	.	.	.
Cc1nc2ccc(NC(=O)c3cccs3)cc2c(=O)n1Cc1ccc(Cl)cc1	60	2	1	-16	51*	43	6	-6
O=C1c2cccc3cccc(c23)C(=O)N1CC1CCN(S(=O)(=O)c2ccc(F)cc2)CC1	103	3	0	4	-6	.	.	.
Cc1ccn2cc(CNC(=O)c3cccs3)nc2c1	99	11	0	1	10	.	.	.
COc1ccc2cc(C(=O)C3CCCN(C(=O)c4cc(=O)n(C)c(=O)n4C)C3)ccc2c1 (centres undefined)	106	-5	2	-1	-5	.	.	.
CCOc1cc(C(=S)N2CCOCC2)ccc1OS(=O)(=O)c1ccc(NC(C)=O)cc1	56	15	0	-11	58*	45*	13	13
Cc1ccc(S(=O)(=O)C(C#N)c2nc3ccccc3nc2N2CCN(C)CC2)cc1 (centres undefined)	67	-10	.	1	44*	59*	19*	3
O=C(Nc1cccc(O)c1)c1noc2c1CCc1ccccc1-2	31	18	0	-6	83*	60*	-6	16
Cc1ccc(NC(=O)Nc2ccc(Cl)cn2)cc1	94	-80	83*	3	18	.	.	.	zVAD necrop conf=1
O=C(Nc1nccs1)c1ccc(S(=O)(=O)NCC2CCCCC2)cc1	45	5	123*	-5	71*	55*	11	3	zVAD necrop conf=52*
COc1ccc(/C=N/Nc2cc(OC)ncn2)cc1	59	-59	78*	6	51*	3	-25	-139	zVAD necrop conf=28
COc1ccc(CCNc2ccc(N3C(=O)CC(C)C3=O)cc2[N+](=O)[O-])cc1OC (centres undefined)	44	33	5	-9	70*	58*	17*	14
COc1ccc(-n2c(-c3ccc(Br)cc3)c[n+]3c2SC(C)C3)cc1 (centres undefined)	66	17	0	-3	46*	41	-5	22*
O=C(NNC(=O)C1CCN(S(=O)(=O)c2cccc(Cl)c2)CC1)C1CC1	.	.	0	1	.	.	.	.
CCN(CC)S(=O)(=O)c1ccc(NC(=O)c2ccc(CN3CCOCC3)cc2)cc1	47	11	0	-13	66*	80*	26*	7
Cc1ccc(OCC(=O)c2cc(C)n(CC(F)(F)F)c2C)c([N+](=O)[O-])n1	106	-8	1	-1	-1	.	.	.
CCOC(=O)c1sc(N(Cc2ccccc2)C(=O)COC(=O)c2ccccc2O)nc1C	86	-7	8	11	18	.	.	.
O=C(O)Cc1ccc(NC(=O)c2ccc(NC(=O)c3ccco3)cc2)cc1	104	-3	-1	0	3	.	.	.
COc1ccc(Cl)cc1NC(=O)COC(=O)/C=C/c1c(C)nn(C2CCS(=O)(=O)C2)c1Cl (centres undefined)	66	11	0	-1	46*	32	1	-5
SMILES	STAT3 act	STAT1 inh	L929 necroptosis	TNF necrop inh	STAT3 inh-1	STAT3 inh-2	NFkB inh 2	STAT1 inh 2	others
CC1=C(C(=O)Nc2ccccc2)C(c2cccc([N+](=O)[O-])c2)Nc2nc3ccccc3n21 (centres undefined)	108	1	-1	-3	-9	.	.	.
CCOc1ccc(/C=N/Nc2ccccn2)cc1	61	-8	78*	12	50*	7	-28	-112	zVAD necrop conf=4
Cc1nn2c(-c3cccc(NC(=O)c4ccco4)c3)nnc2c2ccccc12	81	-4	2	-8	24	.	.	.
CN(C)c1ccc(-c2nc3ccccc3n2C)cc1	35	29	4	-7	77*	25	6	-66
CC(=O)c1c(C)[nH]c(C(=O)Nc2cc(C)cc(C)c2)c1C	85	-4	0	-1	22	.	.	.
CCOC(=O)c1sc(NC(=O)Nc2ccccc2F)nc1C	38	-18	5	1	75*	61*	39*	-19
Oc1c(Cl)cc(Cl)cc1/C=C/c1ccc2cccc(O)c2n1	114	-2	8	-1	-12	.	.	.
NC(=O)c1ccc(-c2ncc(-c3ccccc3)o2)cc1	55	32	79*	-5	54*	2	20*	-44	zVAD necrop conf=63*
O=S1(=O)[C@H]2C[C@@H]3CC[C@]2(CN1Cc1cccc(F)c1)O3	.	.	0	1	.	.	.	.
Clc1ccccc1Nc1nnc(-c2ccncc2)s1	50	-35	-2	-10	60*	36	20*	-73
CCOP(=O)(OCC)C(NC(=O)Nc1ccc(Cl)cc1)C(N)=O (centres undefined)	95	3	0	1	3	.	.	.
O=C(Nc1ccc2c(c1)C(=O)N(CC1CCCO1)C2=O)c1ccc(Cl)c(Cl)c1 (centres undefined)	41	-11	0	-10	72*	62*	14*	-16
Cc1ccc(-n2c(-c3ccccc3)c[n+]3c2CCc2ccccc2-3)c(C)c1	47	28	-2	-5	66*	60*	-2	25*
c1csc(CNc2ccc3c(c2)OCCO3)c1	28	16	2	1	86*	-93	-7	-80
CC(C)(C)c1ccc2c(c1)OC(C(=O)N/N=C/c1ccc([N+](=O)[O-])o1)CO2 (centres undefined)	.	.	2	-11	.	.	.	.
